According to ChEMBL document CHEMBL2385052, “Identification of the fused bicyclic 4-amino-2-phenylpyrimidine derivatives as novel and potent PDE4 inhibitors” (Bioorg Med Chem Lett, 2013):
Calls of active or inactive are those of the source. No cut-off for these calls is given here.

Assays:
[1] = molecular target: T1, 3',5'-cyclic-AMP phosphodiesterase 4B (Homo sapiens, UniProt Q07343); assay: Inhibition of human recombinant PDE4B (152 to 564 amino acids) using cAMP as substrate after 30 mins by plate reader analysis
[2] = Octanol-phosphate buffer partition coefficient, log D of the compound at pH 7.4 after 12 hrs by shake flask method; assay type: physicochemical
[3] = Antiinflammatory activity in Balb/c mouse splenocytes assessed as LPS-induced TNF-alpha production after 18 to 24 hrs by AlphaLISA; assay type: functional, cell-based; conditions: Splenocyte
[4] = Permeability of the compound at pH 7.4 after 4 hrs by PAMPA; assay type: ADME; conditions: read-out: permeability
Method in brief: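 Passive membrane permeability was measured by PAMPA at pH 7.4. The effective permeability coefficient Pe is reported in 10^-6 cm/sec.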

[5] = molecular target: T1, 3',5'-cyclic-AMP phosphodiesterase 4B; assay: Inhibition of human recombinant PDE4B (152 to 564) using cAMP as substrate at 10 uM after 30 mins by plate reader analysis
Mus musculus = assay: Antiinflammatory activity in ip dosed BALB/c mouse assessed as inhibition of LPS-induced pulmonary neutrophilia administered 30 mins prior to LPS challenge measured after 4 to 5 hrs; assay type: functional; conditions: for ED50: read-out: ID50 (the source's name)

T1 sequence (Q07343 whole entry, the tested form may be a part): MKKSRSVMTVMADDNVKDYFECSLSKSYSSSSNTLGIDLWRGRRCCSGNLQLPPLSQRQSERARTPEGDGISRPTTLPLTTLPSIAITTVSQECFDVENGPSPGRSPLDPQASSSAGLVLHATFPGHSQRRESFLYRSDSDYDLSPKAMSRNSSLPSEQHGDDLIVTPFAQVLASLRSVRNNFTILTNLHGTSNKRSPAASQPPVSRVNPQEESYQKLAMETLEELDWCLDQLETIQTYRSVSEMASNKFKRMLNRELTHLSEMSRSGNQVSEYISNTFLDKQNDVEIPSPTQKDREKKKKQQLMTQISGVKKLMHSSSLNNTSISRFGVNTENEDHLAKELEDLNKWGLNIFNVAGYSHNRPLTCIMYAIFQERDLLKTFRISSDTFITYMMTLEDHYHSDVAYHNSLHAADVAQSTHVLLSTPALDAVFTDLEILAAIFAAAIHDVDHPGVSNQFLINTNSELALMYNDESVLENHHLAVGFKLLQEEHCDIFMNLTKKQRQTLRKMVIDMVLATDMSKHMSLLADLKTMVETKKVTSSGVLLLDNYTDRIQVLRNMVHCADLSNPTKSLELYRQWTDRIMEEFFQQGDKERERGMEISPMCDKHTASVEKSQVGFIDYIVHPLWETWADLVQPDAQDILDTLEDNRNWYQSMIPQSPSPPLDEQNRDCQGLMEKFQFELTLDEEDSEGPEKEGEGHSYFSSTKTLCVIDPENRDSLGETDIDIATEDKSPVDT

Which IC50 [1] does the source give for `O=C(O)CN1CCN(c2nc(-c3ccccc3)nc3c2CS(=O)(=O)C3)CC1` here?
Its IC50 is 5000 nM.

For `O=C(O)Cc1ccc(Nc2nc(-c3ccccc3)nc3c2CS(=O)(=O)C3)cc1`, which logD at 12 h [2] is on record?
The logD at 12 h was 0.016.

And the IC50 [3]?
Its IC50 is 970 nM.

And the Papp at 4 h [4]?
Its Papp at 4 h is less than 2 ×10⁻⁶ cm/s.

What about the IC50 [1] of the same compound?
Its IC50 is 140 nM.

What does the source list for `CC(C)(C)NC(=O)Cc1ccc(Nc2nc(-c3ccccc3)nc3c2S(=O)(=O)CCC3)cc1`?
IC50 [3]: 8.5 nM; IC50 [1]: 11 nM

What does the source list for `O=C(O)Cc1ccc(Nc2nc(-c3ccccc3)nc3c2S(=O)(=O)CCC3)cc1`?
logD at 12 h [2]: 0.43; IC50 [3]: 390 nM; Papp at 4 h [4]: 5.8 ×10⁻⁶ cm/s; IC50 [1]: 25 nM

Which IC50 [3] does the source give for `O=C(Nc1c(Cl)cncc1Cl)c1ccc(OC(F)F)c(OCC2CC2)c1` [ROFLUMILAST] here?
The IC50 was 1.2 nM.

For `O=C(O)Cc1ccc(Nc2nc(-c3ccccc3)nc3c2S(=O)(=O)CC3)cc1`, which IC50 [3] is on record?
The IC50 was greater than 10000 nM.

What about the IC50 [1] of the same compound?
Its IC50 is 280 nM.

With `O=C(O)Cc1ccc(Nc2nc(-c3ccccc3)nc3c2COC3)cc1` as the compound, how does the IC50 [1] read?
The IC50 was 2200 nM.

For `O=C(O)Cc1ccc(Nc2nc(-c3ccccc3)nc3c2CS(=O)(=O)CC3)cc1`, which IC50 [1] is on record?
The IC50 was 7900 nM.

For `O=C(Cc1ccc(Nc2nc(-c3ccccc3)nc3c2S(=O)(=O)CCC3)cc1)Nc1ccccc1`, which IC50 [3] is on record?
The IC50 was 18 nM.

What about the IC50 [1] of the same compound?
Its IC50 is 43 nM.

For `O=C(O)Cc1ccc(Nc2nc(-c3ccccc3)nc3c2CCCCC3)cc1`, which inhibition [5] is on record?
Its inhibition is 35%.

Which ED50 (Mus musculus) does the source give for `CCCNC(=O)Cc1ccc(Nc2nc(-c3ccccc3)nc3c2S(=O)(=O)CCC3)cc1` here?
Its ED50 is 18 mg/kg.

What about the IC50 [3] of the same compound?
The IC50 was 9.8 nM.

What about the IC50 [1] of the same compound?
The IC50 was 7.5 nM.

With `O=C(O)CCc1ccc(Nc2nc(-c3ccccc3)nc3c2CS(=O)(=O)C3)cc1` as the compound, how does the IC50 [1] read?
The IC50 was 800 nM.

With `O=C(O)Cc1ccc(Nc2nc(-c3ccccc3)nc3c2CCS(=O)(=O)C3)cc1` as the compound, how does the logD at 12 h [2] read?
Its logD at 12 h is -0.45.

And the IC50 [3]?
Its IC50 is greater than 10000 nM.

And the Papp at 4 h [4]?
Its Papp at 4 h is less than 2 ×10⁻⁶ cm/s.

And the IC50 [1]?
The IC50 was 28 nM.

With `CNC(=O)Cc1ccc(Nc2nc(-c3ccccc3)nc3c2S(=O)(=O)CCC3)cc1` as the compound, how does the IC50 [3] read?
Its IC50 is 35 nM.

And the IC50 [1]?
The IC50 was 27 nM.

Which IC50 [1] does the source give for `O=C(O)Cc1ccc(Nc2nc(-c3ccccc3)nc3c2CCCC3)cc1` here?
The IC50 was 430 nM.

With `O=C(O)Cc1ccc(Nc2nc(-c3ccccc3)nc3ccccc23)cc1` as the compound, how does the IC50 [1] read?
Its IC50 is 480 nM.

Which results are given for `O=C(O)Cc1ccc(Nc2nc(-c3ccccc3)nc3c2CSC3)cc1`?
logD at 12 h [2]: 1.3; IC50 [3]: 220 nM; Papp at 4 h [4]: 13.3 ×10⁻⁶ cm/s; IC50 [1]: 29 nM

With `O=C(O)CC1CCN(c2nc(-c3ccccc3)nc3c2CSC3)CC1` as the compound, how does the IC50 [1] read?
Its IC50 is 150 nM.

Which IC50 [1] does the source give for `O=C(O)CN1CCC(Nc2nc(-c3ccccc3)nc3c2CS(=O)(=O)C3)CC1` here?
The IC50 was 3000 nM.

Which IC50 [1] does the source give for `O=C(O)Cc1cccc(Nc2nc(-c3ccccc3)nc3c2CS(=O)(=O)C3)c1` here?
The IC50 was 2500 nM.

For `O=C(O)Cc1ccc(Nc2nc(-c3ccccc3)nc3ncccc23)cc1`, which inhibition [5] is on record?
Its inhibition is 14%.

With `CC(C)(C)CNC(=O)Cc1ccc(Nc2nc(-c3ccccc3)nc3c2S(=O)(=O)CCC3)cc1` as the compound, how does the Activity (Mus musculus) read?
Its Activity is “inactive”.

What about the IC50 [3] of the same compound?
The IC50 was 0.8 nM.

And the IC50 [1]?
Its IC50 is 4.7 nM.

Which results are given for `CC(C)CNC(=O)Cc1ccc(Nc2nc(-c3ccccc3)nc3c2S(=O)(=O)CCC3)cc1`?
IC50 [3]: 4.7 nM; IC50 [1]: 6.6 nM

For `O=C(O)Cc1ccc(Nc2nc(-c3ccccc3)nc3c2CCC3)cc1`, which IC50 [1] is on record?
The IC50 was 610 nM.

With `O=C(O)Cc1ccc(Nc2nc(-c3ccccc3)nc3sccc23)cc1` as the compound, how does the IC50 [1] read?
The IC50 was 230 nM.

For `O=C(O)CC1CCN(c2nc(-c3ccccc3)nc3c2CS(=O)(=O)C3)CC1`, which IC50 [1] is on record?
Its IC50 is 190 nM.

What does the source list for `CCCCNC(=O)Cc1ccc(Nc2nc(-c3ccccc3)nc3c2S(=O)(=O)CCC3)cc1`?
ED50 (Mus musculus): 23 mg/kg; IC50 [3]: 13 nM; IC50 [1]: 22 nM

With `CN(C)C(=O)Cc1ccc(Nc2nc(-c3ccccc3)nc3c2S(=O)(=O)CCC3)cc1` as the compound, how does the IC50 [3] read?
Its IC50 is 17 nM.

And the IC50 [1]?
Its IC50 is 33 nM.

With `NC(=O)Cc1ccc(Nc2nc(-c3ccccc3)nc3c2S(=O)(=O)CCC3)cc1` as the compound, how does the logD at 12 h [2] read?
The logD at 12 h was 2.9.

What about the IC50 [3] of the same compound?
Its IC50 is 8.5 nM.

And the Papp at 4 h [4]?
Its Papp at 4 h is greater than 50 ×10⁻⁶ cm/s.

What about the IC50 [1] of the same compound?
Its IC50 is 16 nM.

What does the source list for `O=C(O)Cc1ccc(Nc2nc(-c3ccccc3)nc3c2SCCC3)cc1`?
logD at 12 h [2]: 1.4; IC50 [3]: 90 nM; Papp at 4 h [4]: 15.5 ×10⁻⁶ cm/s; IC50 [1]: 29 nM
